Measured values of several laboratories.
Compare with care: the assays were run in different laboratories.
BPTF: Nucleosome-remodeling factor subunit BPTF (BPTF, Homo sapiens, UniProt Q12830)
SMARCA2: SWI/SNF-related matrix-associated actin-dependent regulator of chromatin subfamily A member 2 (SMARCA2, Homo sapiens, UniProt P51531)
BRAF V600E: Serine/threonine-protein kinase B-raf (BRAF, Homo sapiens, UniProt P15056, V600E)
PADI2: Protein-arginine deiminase type-2 (PADI2, Homo sapiens, UniProt Q9Y2J8)
Blk: Tyrosine-protein kinase Blk (Blk, Mus musculus, UniProt P16277)

| SMILES | target | assay | system | conditions | quantity | value |
| --- | --- | --- | --- | --- | --- | --- |
| CC1(c2ccccc2)COCC(N)=N1 (centres unmarked) | Beta-secretase 1 (BACE1, Homo sapiens, UniProt P56817) | thermal stability, DSF | – | 2.1 mM, pH 5.4 | ΔTm | 2.78 °C |
| Oc1ccc(-c2nc(-c3ccncc3)c(-c3ccc(F)cc3)[nH]2)cc1 | BPTF | thermal stability, DSF | – | 10 µM | ΔTm | 0.18 °C |
| Cc1ncsc1-c1ccc(CNC(=O)[C@@H]2C[C@@H](O)CN2C(=O)[C@@H](NC(=O)C2(F)CC2)C(C)(C)C)c(OCCOCCOCCN2CCN(c3cc(-c4ccccc4O)nnc3N)CC2)c1 | SMARCA2 | protein level, degrader | MV4-11 | – | Dmax | ~65% |
| Cc1ccc(C(CS(=O)(=O)c2ccccc2)=NNC2=NC(=O)C(=NNc3ccc([N+](=O)[O-])cc3)S2)cc1 | BRAF V600E | enzyme activity, inhibitor, ATP luminescence | – | 1 µM | inhibition | 72% |
| N=C(CCl)NCCC[C@H](NC(=O)c1ccccc1)c1nn[nH]n1 | PADI2 | enzyme activity, inhibitor | – | – | kinact/KI | 14.5 M⁻¹ s⁻¹ |
| Cc1ccc(C(CS(=O)(=O)c2ccccc2)=NNc2nc(C)c(N=Nc3cccc(C)c3)s2)cc1 | BRAF V600E | enzyme activity, inhibitor, ATP luminescence | – | 10 nM | inhibition | 35% |
| C[S+]([O-])c1ccc(-c2nc(-c3ccncc3)c(-c3ccc(F)cc3)[nH]2)cc1 (centres unmarked) | BPTF | thermal stability, DSF | – | 10 µM | ΔTm | 0.89 °C |
| CCC(/C=C1\CCn2c1nc(=O)c1cc(OC)ccc12)CC | SMARCA2 | thermal stability, DSF | – | 100 µM | ΔTm | 0.14 °C |
| NS(=O)(=O)c1ccc(CCNCc2ccc(-c3ccccc3F)o2)cc1 | D(2) dopamine receptor (DRD2, Homo sapiens, UniProt P14416) | enzyme activity, inhibitor | – | 10 µM | inhibition | 34.6% |
| CCC(/C=C1\CCn2c1nc(=O)c1ccc(Cl)cc12)CC | SMARCA2 | thermal stability, DSF | – | 100 µM | ΔTm | -2.09 °C |
| NCCCC[C@H](NC(=O)[C@@H]1CCCN1C(=O)[C@@H]1CSSC[C@H](N)C(=O)N[C@@H](Cc2ccc(O)cc2)C(=O)N[C@@H](Cc2ccccc2)C(=O)N[C@@H](CCC(N)=O)C(=O)N[C@@H](CC(N)=O)C(=O)N1)C(=O)NCC(N)=O | Vasopressin V2 receptor (AVPR2, Homo sapiens, UniProt P30518) | cAMP, agonist, TR-FRET | CHO-K1 | – | Emax | ~100% |
| CC(C)(C)c1nc(-c2cccc(NS(=O)(=O)c3c(F)cccc3F)c2F)c(-c2ccnc(N)n2)s1 | BRAF V600E | enzyme activity, inhibitor, ATP luminescence | – | 10 µM | inhibition | 95% |
| NS(=O)(=O)c1ccc(Nc2nc(-c3ccc(F)cc3)c3ccccc3n2)cc1 | BPTF | binding, competition with immobilised ligand | – | 1 µM | remaining binding | 63% |
| CC(=O)N[C@H]1CSSC[C@@H](C(=O)N[C@@H](Cc2c[nH]c3ccccc23)C(N)=O)NC(=O)[C@H](Cc2ccccc2)NC(=O)[C@H](CCCNC(=N)N)NC1=O | Melanocortin receptor 3 (MC3R, Homo sapiens, UniProt P41968) | cAMP, agonist | HEK293 | 3 min | Emax | 0% |
| Cc1ccc(C(CS(=O)(=O)c2ccccc2)=NNC(N)=S)cc1 | BRAF V600E | enzyme activity, inhibitor, ATP luminescence | – | 10 µM | inhibition | 88% |
| Cc1ccc(C(=O)Nc2ccc(CN3CCN(C)CC3)c(C(F)(F)F)c2)cc1C#Cc1cnc2cccnn12 | Epidermal growth factor receptor (EGFR, Homo sapiens, UniProt P00533, L861Q) | cell-free assay | – | 23.5 nM | remaining signal | 92% |
| Cc1cnc(NC2CCOCC2)nc1-n1cnc(C(=O)NC(CN)c2cc(F)cc(Cl)c2)c1 (centres unmarked) | Blk | enzyme activity, inhibitor, radiometric | – | 1 µM | remaining activity | 106% |
| CCN1CCCn2c1nc1c2c(=O)n(C)c(=O)n1C | Adenosine receptor A3 (ADORA3, Homo sapiens, UniProt P0DMS8) | ligand displacement, radioligand | – | 10 µM, cell membranes | inhibition | 5% |
| CCC/C=C1\CCn2c1nc(=O)c1c(Cl)cccc12 | SMARCA2 | thermal stability, DSF | – | 100 µM | ΔTm | 4.61 °C |
| CC(C)(C)n1nnc([C@H](CCCNC(=N)CCl)NC(=O)c2ccccc2C(=O)O)n1 | PADI2 | enzyme activity, inhibitor | – | – | kinact/KI | 1000 M⁻¹ s⁻¹ |
| CCCOc1ccc(OC)c(F)c1C(=O)c1ccc(C(=O)N[C@@H]2CNC[C@H]2NC(=O)c2ccc3[nH]ncc3c2)cc1 | Muscle, skeletal receptor tyrosine-protein kinase (MUSK, Homo sapiens, UniProt O15146) | enzyme activity, inhibitor | – | 0.1 µM | remaining activity | 65% |
| Cc1ccc(Nc2nccc(N(C)c3ccc4c(C)n(C)nc4c3)n2)cc1S(N)(=O)=O | Blk | enzyme activity, inhibitor | – | 10 µM | inhibition | 73% |
| CC(C)(C)n1nnc([C@H](CCCNC(=N)CF)NC(=O)c2ccc(-c3ccccc3)cc2)n1 | PADI2 | enzyme activity, inhibitor | – | – | kinact/KI | 189 M⁻¹ s⁻¹ |
| CCC(/C=C1\CCn2c1nc(=O)c1ccc(O)cc12)CC | SMARCA2 | thermal stability, DSF | – | 100 µM | ΔTm | -0.07 °C |
| Nc1ncnc2occ(-c3ccc(NC(=O)Nc4cc(C(F)(F)F)ccc4F)cc3)c12 | Serine/threonine-protein kinase Nek5 (NEK5, Homo sapiens, UniProt Q6P3R8) | cell-free assay, inhibitor | – | 20 µM | remaining signal | 0.95% |
| Cc1ccc(C(CS(=O)(=O)c2ccccc2)=NN=C2N=C(c3ccc(C)cc3)CS2)cc1 | BRAF V600E | enzyme activity, inhibitor, ATP luminescence | – | 1 µM | inhibition | 65% |
| CC/C=C1\CCn2c1nc(=O)c1c(Cl)cccc12 | SMARCA2 | thermal stability, DSF | – | 100 µM | ΔTm | -1.47 °C |
| Cc1ccc(C(CS(=O)(=O)c2ccccc2)=NNc2nc(-c3ccc(OCCCCOc4ccc(-c5csc(NN=C(CS(=O)(=O)c6ccccc6)c6ccc(C)cc6)n5)cc4)cc3)cs2)cc1 | BRAF V600E | enzyme activity, inhibitor, ATP luminescence | – | 10 µM | inhibition | 91% |
| CCC(/C=C1\CCn2c1nc(=O)c1c(Cl)cccc12)CC | SMARCA2 | thermal stability, DSF | – | 100 µM | ΔTm | 5.33 °C |
